Test results reported in PMC2785155 (The Journal of Biological Chemistry, 2009).

How the values were obtained:
SufBC [1] = target: T1, SufBC (Thermotoga maritima, UniProt Q9X188); test: stopped-flow ADP dissociation trapped by MDCC-ParM; type: binding; details: 50 mM Tris-HCl pH 7.5, 100 mM KCl, 5 mM MgCl2, 2 mM dithiothreitol, 20 °C
T1 sequence (Q9X188 1-246): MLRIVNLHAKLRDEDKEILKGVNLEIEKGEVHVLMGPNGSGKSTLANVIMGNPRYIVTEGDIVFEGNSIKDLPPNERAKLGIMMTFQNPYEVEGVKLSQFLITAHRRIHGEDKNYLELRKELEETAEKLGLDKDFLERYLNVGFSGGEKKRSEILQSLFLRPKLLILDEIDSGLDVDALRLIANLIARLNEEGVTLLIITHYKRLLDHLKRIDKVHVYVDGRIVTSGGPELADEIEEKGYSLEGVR
T1 sequence (Q9X189 1-464 partner): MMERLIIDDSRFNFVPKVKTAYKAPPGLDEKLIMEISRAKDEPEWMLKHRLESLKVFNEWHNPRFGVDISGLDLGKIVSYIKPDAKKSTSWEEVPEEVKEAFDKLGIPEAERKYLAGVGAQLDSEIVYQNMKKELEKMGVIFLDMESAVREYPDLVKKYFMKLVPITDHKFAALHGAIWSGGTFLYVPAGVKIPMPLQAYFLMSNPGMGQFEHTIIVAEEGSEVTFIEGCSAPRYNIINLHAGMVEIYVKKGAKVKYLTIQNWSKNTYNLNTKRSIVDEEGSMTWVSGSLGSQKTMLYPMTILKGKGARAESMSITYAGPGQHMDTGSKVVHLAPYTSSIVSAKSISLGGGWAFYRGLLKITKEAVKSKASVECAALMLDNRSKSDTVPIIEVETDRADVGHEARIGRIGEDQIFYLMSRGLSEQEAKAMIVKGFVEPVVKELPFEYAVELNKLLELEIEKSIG
Method in brief: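 SufBC (13 μM) was preincubated with 4 μM ADP in one stopped-flow syringe. It was rapidly mixed with 80 or 160 μM MDCC-ParM ADP sensor, which traps ADP released from SufBC. ADP dissociation was read from the change in MDCC fluorescence over time.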

SufBC [2] = target: T1, SufBC; details: 50 mM Tris-HCl pH 7.5, 100 mM KCl, 5 mM MgCl2, 2 mM dithiothreitol, 20 °C

SMILES	rate constant (ADP dissociation) (SufBC [1])	single-turnover stopped-flow, MDCC-PBP and MDCC-ParM sensors (SufBC [2])
Nc1ncnc2c1ncn2[C@@H]1O[C@H](COP(=O)(O)OP(=O)(O)O)[C@@H](O)[C@H]1O [ADP]	0.046 s⁻¹	
Nc1ncnc2c1ncn2[C@@H]1O[C@H](COP(=O)(O)OP(=O)(O)OP(=O)(O)O)[C@@H](O)[C@H]1O [ATP]		study ADP and Pi release during a single turnover of ATP hydrolysis by SufBC
